Data as given in ChEMBL document CHEMBL2434969, “[(4-Hydroxyl-benzo[4,5]thieno[3,2-c]pyridine-3-carbonyl)-amino]-acetic acid derivatives; HIF prolyl 4-hydroxylase inhibitors as oral erythropoietin secretagogues” (Bioorg Med Chem Lett, 2013).
Each block holds one compound with its values, some of them ahead of it. Active and inactive are the calls of the source. The rule behind the calls is not given here.

Tests used:
[1] = AUC (0 to t) in CD1 mouse at 4 mg/kg, iv; assay type: ADME, organism-based; design: dose 4 mg/kg, route intravenous; details: plasma
[2] = Metabolic stability in mouse S9 fraction assessed as compound remaining measured at 60 mins; assay type: ADME; details: s9, 1 h
[3] = Metabolic stability in human S9 fraction assessed as compound remaining measured at 60 mins; assay type: ADME; details: read-out: Stability
[4] = Metabolic stability in human microsomes assessed as compound remaining measured at 60 mins; assay type: ADME, Microsome; details: read-out: Stability
[5] = Bioavailability in CD1 mouse at 4 mg/kg, iv; assay type: ADME, organism-based; details: in vivo
[6] = Half life in CD1 mouse at 4 mg/kg, iv; assay type: ADME, organism-based; design: dose 4 mg/kg, route intravenous; details: in vivo
[7] = Tmax in CD1 mouse at 20 mg/kg, po; assay type: ADME, organism-based; design: dose 20 mg/kg, route oral; details: in vivo
[8] = AUC (0 to t) in CD1 mouse at 20 mg/kg, po; assay type: ADME, organism-based; design: dose 20 mg/kg, route oral; details: plasma
[9] = Metabolic stability in mouse microsomes assessed as compound remaining measured at 60 mins; assay type: ADME, Microsome; details: read-out: Stability
[10] = Volume of distribution at steady state in CD1 mouse at 4 mg/kg, iv; assay type: ADME, organism-based; design: dose 4 mg/kg, route intravenous; details: in vivo, read-out: Vdss
[11] = Clearance in CD1 mouse at 4 mg/kg, iv; assay type: ADME, organism-based; design: dose 4 mg/kg, route intravenous; details: in vivo
[12] = Cmax in CD1 mouse at 20 mg/kg, po; assay type: ADME, organism-based; design: dose 20 mg/kg, route oral; details: in vivo
Mus musculus [13] = assay: Anti-anemia activity in ICR mouse assessed as increase in hematocrit level at 50 mg/kg, qd administered for 12 days measured on day 16; assay type: functional, organism-based; design: dose 50 mg/kg
Procedure, shortened: (§1)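 Normal male ICR mice, 6 weeks old, dosed once daily for 4 days (QDx4) or 12 days (QDx12) alongside a vehicle group. Mice were split into groups by blood sampling day (D5, D8, D13, D16). Hematocrit, RBC count and Hb were measured in blood. Statistics: P<0.05 and P<0.01 vs vehicle at each sampling time.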

Mus musculus [14] = assay: Anti-anemia activity in ICR mouse assessed as increase in hemoglobin level at 50 mg/kg, qd administered for 12 days measured on day 16; assay type: functional, organism-based; design: dose 50 mg/kg; procedure, shortened: as §1
Mus musculus [15] = assay: Anti-anemia activity in ICR mouse assessed as increase in hematocrit level at 50 mg/kg, qd administered for 12 days measured on day 13; assay type: functional, organism-based; design: dose 50 mg/kg; procedure, shortened: as §1
Mus musculus [16] = assay: Anti-anemia activity in ICR mouse assessed as increase in hemoglobin level at 50 mg/kg, qd administered for 4 days measured on day 5; assay type: functional, organism-based; design: dose 50 mg/kg; procedure, shortened: as §1
Mus musculus [17] = assay: Anti-anemia activity in ICR mouse assessed as increase in hematocrit level at 50 mg/kg, qd administered for 4 days measured on day 8; assay type: functional, organism-based; design: dose 50 mg/kg; procedure, shortened: as §1
Mus musculus [18] = assay: Anti-anemia activity in ICR mouse assessed as increase in red blood cell count at 50 mg/kg, qd administered for 12 days measured on day 16; assay type: functional, organism-based; design: dose 50 mg/kg; procedure, shortened: as §1
Mus musculus [19] = assay: Anti-anemia activity in ICR mouse assessed as increase in red blood cell count at 50 mg/kg, qd administered for 12 days measured on day 13; assay type: functional, organism-based; design: dose 50 mg/kg; procedure, shortened: as §1
Mus musculus [20] = assay: Anti-anemia activity in ICR mouse assessed as increase in hemoglobin level at 50 mg/kg, qd administered for 4 days measured on day 8; assay type: functional, organism-based; design: dose 50 mg/kg; procedure, shortened: as §1
Mus musculus [21] = assay: Anti-anemia activity in ICR mouse assessed as increase in hematocrit level at 50 mg/kg, qd administered for 4 days measured on day 5; assay type: functional, organism-based; design: dose 50 mg/kg; procedure, shortened: as §1
Mus musculus [22] = assay: Anti-anemia activity in ICR mouse assessed as increase in hemoglobin level at 50 mg/kg, qd administered for 12 days measured on day 13; assay type: functional, organism-based; design: dose 50 mg/kg; procedure, shortened: as §1
Mus musculus [23] = assay: Anti-anemia activity in ICR mouse assessed as increase in red blood cell count at 50 mg/kg, qd administered for 4 days measured on day 8; assay type: functional, organism-based; design: dose 50 mg/kg; procedure, shortened: as §1
Mus musculus [24] = assay: Anti-anemia activity in ICR mouse assessed as increase in red blood cell count at 50 mg/kg, qd administered for 4 days measured on day 5; assay type: functional, organism-based; design: dose 50 mg/kg; procedure, shortened: as §1

AUC(0-t) [1]: 17000 ng·h/mL | Stability [2]: 125.7% | remaining at 1 h [3]: 101% | remaining at 1 h [4]: 119% | bioavailability [5]: 63.2% | half-life [6]: 2.79 h | Tmax [7]: 0.5 h | AUC(0-t) [8]: 53700 ng·h/mL | remaining at 1 h [9]: 68.6% | Vd [10]: 0.503 L/kg | clearance [11]: 3.92 mL/min/kg | Cmax [12]: 15100 ng/mL
Compound: O=C(O)CNC(=O)c1nc(Cl)c2c(sc3ccccc32)c1O

Compound: O=C(O)CNC(=O)c1nc(Cl)c2ccccc2c1O
inhibition (Mus musculus [13]): Active | inhibition (Mus musculus [14]): Active | inhibition (Mus musculus [15]): Active | inhibition (Mus musculus [16]): Active | inhibition (Mus musculus [17]): Active | inhibition (Mus musculus [18]): Active | inhibition (Mus musculus [19]): Active | inhibition (Mus musculus [20]): Active | inhibition (Mus musculus [21]): Active | inhibition (Mus musculus [22]): Active | inhibition (Mus musculus [23]): Active | inhibition (Mus musculus [24]): Active
